Pf Dd2 growth: P. falciparum Dd2 growth inhibitors, primary screen, SYBR Green fluorescence, single dose replicates; activity change, % at 10 µM; AID 1159554, 2015; hit rate 2.3% among 94,000; 72 h; stronger effect = lower value; in the data active means activity change below about -80%; inconclusive means no clear call, values can overlap the other calls
IDH1 R132H inh: inhibitors of IDH1 R132H reductase, primary screen, biochemical, plate reader, single point; Isocitrate dehydrogenase [NADP] cytoplasmic (Homo sapiens), O75874; diaphorase/resazurin fluorescence, 60 min; inhibition, % at 10 µM; hit rate 0.18% among 70,000; in the data active means inhibition above about 34%; inconclusive means no clear call, values can overlap the other calls; inactive means below about 11%;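 further: 0% = DMSO and 100% = no enzyme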
Target sequence (O75874 whole entry R132H): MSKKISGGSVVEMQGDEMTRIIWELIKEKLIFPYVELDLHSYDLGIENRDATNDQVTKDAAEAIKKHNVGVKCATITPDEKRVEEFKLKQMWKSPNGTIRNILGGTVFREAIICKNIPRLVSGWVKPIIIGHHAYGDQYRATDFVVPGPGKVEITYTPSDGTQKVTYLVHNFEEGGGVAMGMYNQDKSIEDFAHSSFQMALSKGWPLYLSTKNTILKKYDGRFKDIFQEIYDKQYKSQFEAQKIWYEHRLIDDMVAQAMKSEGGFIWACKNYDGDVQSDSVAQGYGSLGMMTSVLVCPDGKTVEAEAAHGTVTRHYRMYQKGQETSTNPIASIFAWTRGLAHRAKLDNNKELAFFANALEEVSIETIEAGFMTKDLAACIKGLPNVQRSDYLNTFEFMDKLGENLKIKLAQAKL
T cruzi growth-1: T. cruzi intracellular proliferation inhibitors, primary screen, cell-based, beta-gal Tulahuen parasites, NIH3T3 host, luminescence; T. cruzi beta-gal in NIH3T3, GalScreen luminescence, 90 h; inhibition, % at 8.34 µM; hit rate 5.9% among 77,000; AID 624255, 2012;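 active means mean inhibition above about 93%, with at least 55% of replicates each passing it, limit read from the data, passing the limit was not always enough; inconclusive means only one of those two conditions holds; inactive means neither condition holds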
KDM4C inh: inhibitors of GASC-1 (KDM4C) histone demethylase, primary screen, biochemical, single concentration HTS; inhibition, % at 12.5 µM; hit rate 0.15% among 96,000; AID 720574, 2013; GST-KDM4C 2-372, H3K9me3 peptide, LANCE TR-FRET; Lysine-specific demethylase 4C (Homo sapiens), Q9H3R0;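 active means mean replicate inhibition above about 25%, with at least 55% of replicates also reaching it, limit read from the data, passing the limit was not always enough; inconclusive means only one of those two conditions met; inactive means neither condition met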
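Material: GST-tagged GASC-1 (JMJD2C) catalytic fragment, aa 2-372. Input: enzyme final amount 10 nM. Medium: HEPES buffer, pH 7.5, plus ascorbate. Reagent: H3K9me3 peptide substrate, Fe(II), 2-oxoglutarate. Doses: single dose. Times: reaction 30 min RT, detection step 1 h RT. Measured by: LANCE TR-FRET. Evaluation: Fall in 671/618 emission ratio as inhibition.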
T cruzi growth-2: T. cruzi intracellular proliferation inhibitors, confirmation, cell-based, NIH3T3 host, beta-gal parasite, luminescence, cherry-pick. shares compounds with T cruzi growth-1. T. cruzi beta-gal in NIH3T3, GalScreen luminescence, 90 h. inhibition, % at 8.35 µM. hit rate 72% among 5,600. AID 651739, 2012;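 active means mean replicate inhibition above about 95% and at least 55% of replicates individually reaching it, limit read from the data; inconclusive means only one of the two criteria is met; inactive means neither criterion is met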
T cruzi growth-3: inhibitors of intracellular T. cruzi replication, confirmation, NIH3T3 host cells, beta-gal parasites, cherry-pick, set 2; inhibition, % at 2.09 µM; hit rate 21% among 5,600; AID 651740, 2012; shares compounds with T cruzi growth-1; T. cruzi beta-gal in NIH3T3, GalScreen luminescence, 90 h;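 active means mean inhibition above about 95%, with at least 55% of replicates also reaching it, limit read from the data; inconclusive means meets just one of the two conditions; inactive means meets neither condition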;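 further: plate controls were neutral control median for no effect and positive control median for full effect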
NIH3T3 tox: cytotoxicity in mouse NIH/3T3 fibroblasts, confirmation, cytotoxicity control for T. cruzi proliferation inhibitor project, cell-based, cherry-pick, single point. shares compounds with T cruzi growth-1. NIH/3T3 viability, CellTiter-Glo ATP luminescence, 90 h. cytotoxicity (signal decrease), % at 8.35 µM. hit rate 14% among 5,600. AID 651742, 2012;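 active means mean signal decrease across replicates above about 35% based on untreated-well scatter, with enough replicates individually passing, limit read from the data; inconclusive means no rule stated though some were filed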;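 further: 0% = median of neutral control wells and 100% = median of positive control wells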
3T3 cytotox 2: NIH/3T3 fibroblast cytotoxicity, confirmation, cytotoxicity control, cell-based, cherry-pick, single point, set 2 | hit rate 56% among 5,600 | shares compounds with T cruzi growth-1 | NIH/3T3 viability, CellTiter-Glo ATP luminescence, 90 h | inhibition, % at 24.9 µM;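 active means mean loss of cell viability signal at or above a set limit, and enough replicates individually reaching it; inconclusive means meets only the mean limit or only the replicate share; inactive means meets neither condition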;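 further: 0% = median of neutral control wells and 100% = median of positive control wells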
* marks the source's active call; other numbers are inactive results; ? = inconclusive; · = not tested or not shown; ! = repeats disagree. The list is not random: actives were taken first. Their share in the collection is about 5.8%.

SMILES	Pf Dd2 growth	IDH1 R132H inh	T cruzi growth-1	KDM4C inh	T cruzi growth-2	T cruzi growth-3	NIH3T3 tox	3T3 cytotox 2
Cc1ccc(S(=O)(=O)N(C)C[C@@H]2OCCCC[C@@H](C)Oc3ccc(NC(=O)Nc4ccccc4)cc3C(=O)N([C@@H](C)CO)C[C@H]2C)cc1	-67	·	46	5	·	·	·	·
CSc1ccccc1NC(=O)CN(c1cccc2ccccc12)S(C)(=O)=O	·	0	·	·	·	·	·	·
COc1ccccc1S(=O)(=O)N(C)C[C@H]1Oc2cc(/C=C/c3ccccc3)ccc2S(=O)(=O)N([C@@H](C)CO)C[C@H]1C	-52	0	129*	1	101*	?	40*	34*
Cc1ccc(S(=O)(=O)N(C)C[C@H]2OCCCC[C@H](C)Oc3ccc(NS(=O)(=O)c4ccc(Cl)cc4)cc3C(=O)N([C@@H](C)CO)C[C@H]2C)cc1	-64	0	?	0	104*	108*	-37	-16
C[C@@H]1CN([C@H](C)CO)C(=O)c2cc(-c3ccccc3)cnc2O[C@H]1CN(C)C	4	2	?	3	100*	-26	5	20
Cc1ccc(S(=O)(=O)N(C)C[C@@H]2OCCCC[C@H](C)Oc3ccc(NC(=O)NC4CCCCC4)cc3C(=O)N([C@H](C)CO)C[C@@H]2C)cc1	-48	·	99*	0	107*	64	-7	0
C[C@H](CO)N1C[C@H](C)[C@@H](CN(C)Cc2ccccc2F)Oc2cc(C3=CCCC3)ccc2S1(=O)=O	-19	1	?	5	97*	52	-7	105*
C[C@@H]1CCCCO[C@@H](CN(C)Cc2ccc(C(F)(F)F)cc2)[C@H](C)CN([C@@H](C)CO)C(=O)c2cc(NS(=O)(=O)c3cccs3)ccc2O1	-40	·	112*	0	103*	99*	?	106*
COc1cccc(CN2CCCCN3[C@H](C2)[C@@H](c2ccc(C#Cc4cccnc4)cc2)[C@@H]3CO)c1	-71	·	117*	0	94	102*	26	104*
CCCC#Cc1ccc([C@@H]2[C@H](CO)N3CCCCN(C(=O)NC4CCCC4)C[C@@H]23)cc1	-43	·	?	-3	109*	89	14	103*
COc1ccc(S(=O)(=O)Nc2ccc3c(c2)C(=O)N([C@@H](C)CO)C[C@H](C)[C@@H](CN(C)S(=O)(=O)c2ccc(OC)cc2)OCCCC[C@@H](C)O3)cc1	-64	4	?	0	111*	53	-33	-2
C[C@@H]1CCCCO[C@H](CN(C)CC2CCCCC2)[C@H](C)CN([C@@H](C)CO)C(=O)c2cc(NC(=O)Nc3ccc(F)cc3)ccc2O1	-80	·	120*	0	97*	114*	54*	103*
C[C@H](CO)N1C[C@H](C)[C@H](CN(C)S(=O)(=O)c2cccs2)Oc2ncc(C#Cc3ccccc3)cc2C1=O	-42	-1	119*!	-6	109*	67	24	16
CCS(=O)(=O)N1CCCCN2[C@H](CO)[C@@H](c3ccc(-c4ccccc4F)cc3)[C@@H]2C1	-64	·	?	-2	103*	56	12	24
O=C(c1ccc(F)cc1)N1CCCCN2[C@@H](CO)[C@@H](c3ccc(/C=C/c4ccccc4)cc3)[C@@H]2C1	-56	·	112*	-1	98*	63	88*	104*
C[C@@H]1CN([C@@H](C)CO)C(=O)c2cccc(NC(=O)c3ccc(-c4nccs4)cc3)c2O[C@H]1CN(C)C(=O)Nc1ccc(C(F)(F)F)cc1	-44	·	120*	-2	87	82	24	70*
COC(=O)c1ccc(NC(=O)CN(c2ccc(C)cc2C)S(C)(=O)=O)cc1	·	2	·	·	·	·	·	·
O=S(=O)(Cc1ccccc1)N1CCCCN2[C@H](C1)[C@@H](c1ccc(-c3ccc(F)cc3)cc1)[C@@H]2CO	1	·	86	-3	·	·	·	·
COc1ccc(S(=O)(=O)N(C)C[C@@H]2OCCCC[C@H](C)Oc3ccc(NC(=O)Nc4ccc(C(F)(F)F)cc4)cc3C(=O)N([C@@H](C)CO)C[C@@H]2C)cc1	-79	2	97*	-1	111*	115*	27	4
CCn1c(SCC(=O)Nc2ccc([N+](=O)[O-])cc2C)nnc1-c1ccc(Br)cc1	·	0	·	·	·	·	·	·
C[C@H](CO)N1C[C@H](C)[C@@H](CN(C)C(=O)C2CCCCC2)Oc2cc(C#CC3CC3)ccc2S1(=O)=O	-9	·	?	-2	105*	71	18	43*
Cc1noc(C)c1NC(=O)N1C[C@@H](O)COC[C@@H]2O[C@H](CC(=O)NCC3CC3)CC[C@H]21	·	·	?	4	?	4	-1	-3
Cc1ccc(OCC(=O)Nc2ccccc2N2CCN(S(C)(=O)=O)CC2)cc1	·	0	·	·	·	·	·	·
C[C@@H]1CCCCO[C@@H](CN(C)C(=O)Nc2cccc3ccccc23)[C@H](C)CN([C@@H](C)CO)C(=O)c2cc(NC(=O)Nc3ccccc3)ccc2O1	-31	2	44	7	·	·	·	·
COc1ccc(NC(=O)N2CCCCN3[C@@H](CO)[C@H](c4ccc(C#Cc5ccccc5)cc4)[C@@H]3C2)cc1	-75	·	67	·	·	·	·	·
SMILES	Pf Dd2 growth	IDH1 R132H inh	T cruzi growth-1	KDM4C inh	T cruzi growth-2	T cruzi growth-3	NIH3T3 tox	3T3 cytotox 2
O=C(Cn1cnc2scc(-c3ccccc3)c2c1=O)Nc1cc(Cl)cc(Cl)c1	·	0	·	·	·	·	·	·
CC(C)(C)S(=O)N1Cc2cc(C(=O)NCCCN3CCOCC3)nc(-c3cccc(C#CCC4CCCC4)c3)c2[C@@H]1CCO (some centres not stated)	-74	-1	?	-2	100*	82	42*	105*
C[C@@H]1CCCCO[C@H](CN(C)S(=O)(=O)c2ccc(Cl)cc2)[C@H](C)CN([C@H](C)CO)C(=O)c2cc(NS(=O)(=O)c3ccccc3)ccc2O1	-70	5	99	-1	·	·	·	·
COc1ccc(S(=O)(=O)N2CCCCN3[C@H](CO)[C@@H](c4ccc(-c5cccnc5)cc4)[C@H]3C2)cc1	-12	·	113*	0	78	23	19	12
CN(C)CC(=O)N1CCCCN2[C@@H](CO)[C@@H](c3ccc(/C=C/c4ccccc4)cc3)[C@@H]2C1	-78	·	102*	0	99*	113*	120*	104*
N#C[C@H]1[C@H](c2ccc(C#Cc3ccc(F)cc3)cc2)[C@@H](CO)N1C(=O)C1CCC1	-62	·	93	0	·	·	·	·
